Reference: paper PMC6842100 (Molecular neurobiology, 2019)

Assays:
LDLR = test: Aβ-induced soluble LDLR in HBMEC media upon MMP9 inhibition; format: cell-based, human; settings: Aβ(1-42) 2μM plus inhibitor 1μM, 48 hours at 37°C, ELISA, n = 3
apoE-TR mice = test: Mouse Aβ BBB clearance model: human Aβ; format: in vivo; settings: SB-3CT 25 mg/kg i.p., plasma human Aβ(1-42) ELISA, n = 4
LRP1 = test: Aβ-induced soluble LRP1 in HBMEC media upon MMP9 inhibition; format: cell-based, human; settings: Aβ(1-42) 2μM plus inhibitor 1μM, 48 hours at 37°C, ELISA, n = 3
[1] = test system: in vitro model of the BBB (HBMEC monolayer); test: Paracellular marker; format: cell-based, human; settings: each SB-3CT concentration (0.1, 0.5, 1, 5, 10μM), data not shown
How it was run: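 HBMEC were seeded at 100,000 cells/cm² on fibronectin-coated (4 µg/cm²) 0.4 µm-pore inserts (0.3 cm²) to form a polarized monolayer. Inserts holding test compound were exposed to wells with 10 kD lucifer yellow dextran at 37 °C. Basolateral was sampled at time 0 and apical at 0, 30 and 60 min (basolateral-to-apical). Apparent permeability = 1/AC0 × dQ/dt, compared with control.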

HBMEC = test: LDH cytotoxicity assay in HBMEC extracellular media; format: cell-based, human; settings: 48 hours at 37°C, data not shown

Row | Compound | reduction of soluble LDLR levels compared to Aβ alone (LDLR) | extent of Aβ BBB elimination in SB-3CT-treated apoE4-TR mice versus apoE3-TR animals (apoE-TR mice) | decrease of soluble LRP1 levels compared to Aβ alone (LRP1) | BBB monolayer integrity: movement of 10kDa lucifer yellow dextran vs control [1] | LDH release (HBMEC; 20μM Aβ) | cellular toxicity (LDH cytotoxicity assay) (HBMEC; Aβ concentrations 0 to 2μM)
1 | CNC(=O)[C@@H](NC(=O)[C@H](CC(C)C)[C@H](O)C(=O)NO)C(C)(C)C [marimastat] | approximately 40% | – | – | – | – | –
2 | O=S(=O)(CC1CS1)c1ccc(Oc2ccccc2)cc1 (stereo not shown) [SB-3CT] | approximately 40% | the same as that observed in the apoE3-TR animals | approximately 40% | no difference | – | –
3 | Aβ(1-42): unlabeled human beta-amyloid (1-42) peptide, purchased from Invitrogen, used in monomeric form | – | – | – | – | significant increase in LDH release | no cellular toxicity was observed
